A selection: hits, their analogues and other compounds. The true share with any hit is near 12%.
RAM inhibit = yeast RAM network inhibition; S. cerevisiae dse1pr::URA3 reporter, 5-FOA growth OD615, 2 d; analog-sensitive cbk1-as2 kinase mutant strain; inhibition, % at 50 µM; 1.8% of 190,000 active;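 active = inhibition above a set limit, 3 SD over mean compound inhibition, cut at about 8.4% in these data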;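 also: 0% = DMSO-only wells with no growth and 100% = 10 µM 1-NA-PP1 full growth; inhibition rescues growth on 5-FOA so higher OD means more RAM inhibition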
ABCG2 block = blocks JC-1 efflux by human ABCG2 transporter; IgMXP3 cells, flow cytometry; inhibition, % at 6.6 µM; 0.1% of 190,000 active;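 active = inhibition above 80%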;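 also: 0% = DMSO and 100% = nicardipine control wells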
Target sequence (Q9UNQ0 whole entry, looked up): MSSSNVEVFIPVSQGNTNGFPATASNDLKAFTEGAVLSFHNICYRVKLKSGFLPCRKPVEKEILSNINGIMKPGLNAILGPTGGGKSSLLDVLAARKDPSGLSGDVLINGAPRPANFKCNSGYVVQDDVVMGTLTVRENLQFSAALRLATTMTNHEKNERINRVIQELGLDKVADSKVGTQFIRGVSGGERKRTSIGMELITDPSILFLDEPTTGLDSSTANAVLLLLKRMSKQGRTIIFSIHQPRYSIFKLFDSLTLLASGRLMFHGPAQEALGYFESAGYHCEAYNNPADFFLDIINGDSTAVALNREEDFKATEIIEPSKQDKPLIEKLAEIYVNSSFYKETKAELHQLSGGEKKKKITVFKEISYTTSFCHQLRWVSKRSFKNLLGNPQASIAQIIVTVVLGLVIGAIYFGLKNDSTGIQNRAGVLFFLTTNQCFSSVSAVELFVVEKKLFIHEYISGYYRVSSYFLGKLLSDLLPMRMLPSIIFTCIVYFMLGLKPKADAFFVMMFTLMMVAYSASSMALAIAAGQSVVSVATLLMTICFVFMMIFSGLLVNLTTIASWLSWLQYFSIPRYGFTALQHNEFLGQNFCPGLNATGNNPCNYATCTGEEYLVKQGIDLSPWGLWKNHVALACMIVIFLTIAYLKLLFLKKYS
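Test system: IgMXP3 cells (ABCG2) mixed with DDAO far-red-labelled CCRF-Adr cells (ABCB1). Reagent: JC-1 transporter substrate. Compound dosing: single test compound dose, 6.6 µM final. Times: 10 min compound exposure, 25 °C. Detection: flow cytometry of retained JC-1 fluorescence. Read-out basis: efflux inhibition in percent versus controls. Controls: nicardipine and DMSO wells.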
L major viab = Leishmania major promastigote growth inhibition; Leishmania major promastigotes, resazurin fluorescence viability; inhibition, % at 10 µM; 9% of 200,000 active; in the data active = inhibition above about 50%;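 also: promastigotes grown with compound for 44 hours at 28 °C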
WT yeast gro inh = growth inhibition of WT yeast, mitochondrial fusion screen; mitochondrial fusion phenotypic screen, WT strain; inhibition, % at 10 µM; 2.1% of 190,000 active; in the data active = inhibition above about 58%; tested in S. cerevisiae
ABCB1 inh = human ABCB1 inhibition, ABCG2 as counter-screen; P08183; CCRF-Adr cells, JC-1 efflux, flow cytometry; inhibition, % at 6.6 µM; 0.067% of 190,000 active; AID 1326; in the data active = inhibition above about 40%;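 also: 0% = vehicle and 100% = reference inhibitor; higher value means more JC-1 retained so stronger ABCB1 efflux block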
* = called active by the depositor; nt = no result given.

SMILES | RAM inhibit | ABCG2 block | L major viab | WT yeast gro inh | ABCB1 inh
COc1ccc(CNC(=O)CN(C(=O)CCC(=O)Nc2ccccn2)c2cccc(C)c2)cc1 | 10.2* | 10.9 | 50.2* | -6.9 | -0.1
O=C(C(=O)N1CCN(c2ccc(F)cc2)CC1)c1c[nH]c2ccccc12 | 10.3* | 0.8 | 2.9 | 7.5 | -0.4
CCN(CC)CC(O)COc1ccccc1C(=O)CCc1ccccc1 (configuration not stated) | nt | nt | 94.8* | 16.9 | nt
CC1CCN(CCCNC(=O)c2cc3c(=O)n(C)c4ccccc4c3n2C)CC1 | 0.9 | 1.0 | 62.6* | 16.1 | 0.3
CCc1cccc2c(C(=O)CSc3nncn3C)c[nH]c12 | -0.5 | 6.3 | 3.7 | -9.6 | 0.5
COc1ccc(-n2nc([N+](=O)[O-])c(=NCCC3=CCCCC3)n2O)cc1 | -0.6 | -1.2 | 82.0* | 45.5 | 1.6
N/C(=N\N=C\c1ccnc2ccccc12)SC1CC(=O)N(c2ccc(Br)cc2)C1=O (configuration not stated) | 3.2 | -0.6 | -8.6 | 18.8 | -0.2
Cc1ccc(C(=O)Nc2ccc(Cl)cc2C)c(Cl)c1 | 2.5 | 14.9 | 0.8 | 0.3 | 1.1
Cc1c(C(=O)Nc2ccncc2)sc2nc(-c3ccccc3)cn12 | 1.9 | 3.3 | 76.2* | 15.4 | 1.0
CCn1c(COc2ccc3c(c2)CCCC3)nnc1SCC(=O)Nc1ccc(C(=O)OC)cc1 | 3.8 | 11.8 | 1.6 | -2.3 | 0.4
COc1ccc(C2C(C#N)=C(N)Oc3cc(C)[nH]c(=O)c32)c(OC)c1OC (configuration not stated) | -0.1 | 0.0 | -4.4 | 6.1 | 0.0
N#Cc1ccccc1Sc1ccccc1C(=O)Nc1ccc(Br)cc1 | 5.9 | -0.1 | -3.6 | 76.6* | 0.3
COc1ccc(-c2noc(CSc3nnc(Cc4ccccc4)n3-c3cccc(C)c3)n2)cc1OC | 2.9 | 24.9 | 53.7* | 4.1 | 3.1
C/C(CC1(O)C(=O)N(C)c2ccccc21)=N\O (configuration not stated) | -0.1 | -9.4 | -8.2 | 0.5 | -2.4
CCCSc1nc(C)cc(C)c1S(=O)(=O)c1ccccc1C | 0.0 | 1.8 | 94.5* | 5.3 | 0.3
CCN(CC)CCCNCC(=O)Nc1ccc2c(c1)CCC2 | 1.4 | -0.8 | 3.9 | -8.6 | 0.0
COc1ccccc1/C=C/C(=O)NCC(=O)N/N=C(\CCC(=O)O)c1ccccc1 | 0.5 | 3.7 | 99.1* | -4.8 | 0.9
COc1ccc(-c2csc(NC(=O)c3ccc(OCC(=O)N4CCOCC4)c(OC)c3)n2)cc1 | 5.5 | -4.7 | 35.8 | -7.8 | -0.1
COc1ccc(-c2nc3c4ccccc4ccn3c2CN2CCCCC2)cc1 | 0.8 | 5.4 | 100.0* | 18.7 | 1.8
CCOC(=O)Cc1ccc2sc(-c3ccccc3)nc2c1 | 0.5 | 45.1 | 46.4 | 63.9* | 0.9
O=C1CCCC(=O)N1c1ccc(N2CCN(c3ccccc3)CC2)c([N+](=O)[O-])c1 | 3.0 | 17.9 | -8.5 | -18.2 | 2.8
Cc1nn(-c2ccccc2)c(Cl)c1/C=C/C(=O)c1ccccc1 | 5.3 | 5.7 | 69.2* | 56.5 | 0.9
COc1ccc(N2CCN(C(=O)Cn3c(=O)[nH]c4ccsc4c3=O)CC2)cc1 | 3.2 | -1.7 | 23.0 | 12.4 | -0.2
Cc1sc2nc(CSc3ccc([N+](=O)[O-])c(C(F)(F)F)c3)[nH]c(=O)c2c1C | 5.8 | 2.3 | -5.0 | -11.9 | 0.4
Cc1ccc2c(O)c(C)c(=O)[nH]c2n1 | 1.1 | 0.3 | -6.1 | -5.3 | 0.3
SMILES | RAM inhibit | ABCG2 block | L major viab | WT yeast gro inh | ABCB1 inh
COc1ccc(/C=C\C(=O)c2c(O)ccc3c(C)cc(=O)oc23)cc1 | 1.7 | 2.5 | 99.8* | 4.6 | 0.2
OCCCN1CCN(CCOc2ccccc2-c2ccccc2)CC1 | 1.8 | 0.2 | 1.3 | 0.4 | 0.1
O=C(NC1CCCCC1)C(c1ccccc1)N1CCc2ccccc21 (configuration not stated) | 0.0 | 1.6 | 50.4* | -0.2 | 0.3
CCOC(=O)C1=C(O)c2ccccc2C(=O)/C1=C\c1ccc(C)cc1 | 4.6 | 8.3 | -4.5 | 3.7 | 1.5
CCN(CC)CCOC(=O)C1(c2ccccc2)CCOCC1 | 0.0 | -4.2 | 73.0* | -9.2 | 0.0
CC(COc1ccccc1)N1CCC(CO)(CCc2ccccc2)CC1 (configuration not stated) | 4.2 | 2.9 | 97.4* | 3.5 | 0.7
N#CCCN(C(=O)CCl)c1cccc(Cl)c1 | 1.2 | 1.2 | 51.1* | 9.0 | 0.4
C=CCn1c(=O)/c(=C2/Sc3cc(OC)ccc3N2C)s/c1=C1\C(=O)N(CC)C(=S)N1C | 10.5* | 1.8 | -3.4 | 11.2 | 0.9
CNC1=C([N+](=O)[O-])CC([N+](=O)[O-])=C(N2CCNCC2)N1C | 1.1 | 2.4 | -8.9 | 11.6 | 0.8
CCN(CCO)C(=O)CC(c1ccccc1)c1cc(Br)ccc1O (configuration not stated) | 3.9 | 19.8 | 50.1* | -23.8 | 1.6
O=C(NCc1cc(C(F)(F)F)cc(C(F)(F)F)c1)C1CC(c2ccccc2[N+](=O)[O-])=NO1 (configuration not stated) | 5.2 | 15.9 | 87.8* | 7.8 | 1.6
COc1ccc(/C=C/C(=O)OCC(=O)NCc2ccco2)c(OC)c1 | 7.2 | 2.4 | -9.2 | 8.1 | 0.2
Cc1ccc(NC(=S)NC2CC3CCC(C2)N3Cc2ccco2)c(C)c1 (configuration not stated) | 0.1 | 2.8 | 89.3* | 16.5 | 0.7
Nc1nnc(SCC(=O)NN2C(=O)NC3(CCCCC3)C2=O)s1 | 0.4 | -2.5 | 60.2* | 1.6 | 0.1
Cc1cc(NC(=S)Nc2ccc(C)c(Cl)c2)n[nH]1 | 0.9 | 6.5 | 28.0 | 74.7* | 0.3
O=C(O)COc1cnc2ccccc2n1 | -0.8 | 0.7 | -6.4 | 6.1 | 0.7
O=C(Nc1cccnc1)NC1CCCCC1 | 0.8 | 4.4 | -0.9 | 3.7 | 0.3
O=C1C2C3C=CC(C3=C(c3ccccc3)c3ccccc3)C2C(=O)N1Cc1ccccc1 (configuration not stated) | 4.0 | 4.1 | 2.5 | 19.7 | 1.1
Cc1ccc(C(=O)N/C(=C/c2ccc(-c3cccc([N+](=O)[O-])c3)o2)C(=O)NC(C)(C)C)cc1 | 4.3 | 28.2 | 82.4* | 26.8 | 0.9
CC(=O)N1c2ccc3ccccc3c2C2C=CCC2C1c1ccc(Br)cc1 (configuration not stated) | 6.4 | -5.2 | 97.3* | 46.9 | -0.3
N#CCOc1nc(N2CCCC2)nc(N2CCCC2)n1 | 0.5 | 0.4 | 96.8* | 0.1 | 0.1
CCS(=O)(=O)N1CCN(CC2CC3C=CC2C3)CC1 (configuration not stated) | 1.9 | 0.5 | 92.8* | 3.7 | 0.1
Cc1ccc(NC(=O)c2cc(N3C(=O)C=CC3=O)ccc2N2CCOCC2)cc1Cl | -1.7 | -0.9 | 25.8 | 65.8* | 0.7
CC(CC(=O)Nc1cc([N+](=O)[O-])ccc1Cl)c1ccccc1 (configuration not stated) | 3.6 | 3.3 | -6.6 | 9.3 | 0.5

Source: PubChem BioAssay (several laboratories)
